In ChEMBL document CHEMBL4342500, “Modulating Heparanase Activity: Tuning Sulfation Pattern and Glycosidic Linkage of Oligosaccharides” (J Med Chem, 2020):
Calls of active or inactive are those of the source. The calls are words filed in the database; no cut-off is given here.

Columns and labels:
Coagulation factor X = Coagulation factor X (Homo sapiens, UniProt P00742); assay: Inhibition of coagulation factor 10a (unknown origin) incubated for 2 mins in presence of AT3 by chromogenic substrate based […] assay
In short: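 Two-stage chromogenic anti-FXa: sample (heparin 0.002-500 nM or trisaccharide 3.9-4000 nM) with ATIII (0.04 IU), 2 min at 37 °C; FXa (0.32 μg) added, 2 min at 37 °C; chromogenic substrate added, stopped after 2 min with citric acid (20 g/L). Absorbance at 405 nm in triplicate, minus reverse-order sample blank.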

Heparanase = biological target: T1, Heparanase (Homo sapiens, UniProt Q9Y251); assay: Inhibition of heparanase (unknown origin) using biotin-heparan sulfate-Eu cryptate as substrate preincubated for 10 mins followed by substrate addition and measured after 60 mins by TR-FRET assay
T1 sequence (Q9Y251 whole entry): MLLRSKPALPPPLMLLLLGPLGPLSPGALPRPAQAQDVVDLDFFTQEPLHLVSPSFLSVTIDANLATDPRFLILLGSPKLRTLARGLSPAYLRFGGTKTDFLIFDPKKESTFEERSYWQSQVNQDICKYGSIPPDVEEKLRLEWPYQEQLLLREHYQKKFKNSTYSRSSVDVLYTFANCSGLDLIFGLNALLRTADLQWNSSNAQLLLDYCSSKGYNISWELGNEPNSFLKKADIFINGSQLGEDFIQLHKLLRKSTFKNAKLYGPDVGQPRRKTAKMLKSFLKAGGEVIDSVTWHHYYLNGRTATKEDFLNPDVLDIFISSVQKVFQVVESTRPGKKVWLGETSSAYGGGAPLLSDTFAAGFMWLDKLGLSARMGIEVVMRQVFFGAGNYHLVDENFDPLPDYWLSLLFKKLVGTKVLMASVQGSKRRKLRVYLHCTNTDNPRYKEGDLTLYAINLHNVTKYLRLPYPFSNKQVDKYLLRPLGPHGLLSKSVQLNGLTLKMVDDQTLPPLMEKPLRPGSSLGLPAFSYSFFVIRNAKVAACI

MIN6 [1] = assay: Inhibition of ROS production in mouse MIN6 cells assessed as reduction in SOD1 mRNA level at 15 uM incubated for 24 hrs by qRT-PCR analysis; type: functional, cell-based
In short: (§1)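 MIN6 cells grown in high-glucose DMEM/10% FBS/50 μM β-mercaptoethanol, cultured at ~50% confluency in conditioned medium from heparanase-producing or control CHO cells with PBS vehicle or inhibitor for 24 h. Total RNA extracted with Trizol; cDNA made from 500 ng RNA; transcripts measured by quantitative real-time PCR.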

Prothrombin = Prothrombin (Homo sapiens, UniProt P00734); assay: Inhibition of coagulation factor 2a (unknown origin) incubated for 2 mins in presence of AT3 by chromogenic substrate based […] assay
In short: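 Two-stage chromogenic anti-FIIa: sample (heparin 0.002-500 nM or trisaccharide 3.9-4000 nM) with ATIII (0.01 IU), 2 min at 37 °C; FIIa (1.2 nkat) added, 2 min at 37 °C; chromogenic substrate added, stopped after 2 min with citric acid (20 g/L). A405 read in triplicate; reverse-order sample blank subtracted.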

[2] = biological target: T2, Heparanase (Homo sapiens) (UniProt Q9Y251); assay: Inhibition of human recombinant heparanase assessed as reduction in [35S] labeled ECM degradation at 10 ug/ml incubated for 5 hrs relative to control
T2 sequence (whole entry): T1 sequence (Q9Y251 whole entry)
In short: (§2)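 [35S]sulfate-labeled ECM on 35 mm dishes incubated 5 h at 37 °C with recombinant human heparanase (0.5 ng/ml), with or without inhibitor, in 1 ml containing 50 mM NaCl, 1 mM DTT, 1 mM CaCl2, 10 mM phosphate-citrate pH 6.0. Released material gel-filtered on Sepharose 6B, eluted with PBS; 0.2 ml fractions counted for radioactivity.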

MIN6 [3] = assay: Inhibition of ROS production in mouse MIN6 cells at 15 uM incubated for 24 hrs by mitochondrial ROS probe staining based fluorescence microscopic method; type: functional, cell-based
In short: (§3)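 MIN6 mouse insulinoma cells in high-glucose DMEM, 10% FBS, 50 μM β-mercaptoethanol, seeded in 4-well slide chambers. At ~50% confluency, switched to conditioned medium from heparanase-producing or control CHO cells and given PBS vehicle or inhibitor for 24 h. Stained with mitochondrial ROS tracker (100 nM); fluorescence imaged by microscopy and extent/intensity quantified.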

[4] = biological target: T2, Heparanase (Homo sapiens); assay: Inhibition of heparanase (unknown origin) assessed as reduction in ROS-mediated SOD1 mRNA level in mouse MIN6 cells co-incubated with heparanase-producing CHO cells at 15 uM incubated for 24 hrs by qRT-PCR analysis; type: cell-based; in short: as §1
MIN6 [5] = assay: Inhibition of heparanase (unknown origin) assessed as reduction in ROS production in mouse MIN6 cells co-incubated with heparanase-producing CHO cells at 15 uM incubated for 24 hrs by mitochondrial ROS probe staining based fluorescence microscopic method; type: functional, cell-based; in short: as §3
MIN6 [6] = assay: Inhibition of ROS production in mouse MIN6 cells assessed as reduction in ERO1alpha mRNA level at 15 uM incubated for 24 hrs by qRT-PCR analysis; type: functional, cell-based; in short: as §1
[7] = biological target: T2, Heparanase (Homo sapiens); assay: Inhibition of human recombinant heparanase assessed as reduction in [35S] labeled ECM degradation at 50 ug/ml incubated for 5 hrs relative to control; in short: as §2
[8] = biological target: T2, Heparanase (Homo sapiens); assay: Inhibition of heparanase (unknown origin) assessed as reduction in ROS-mediated ERO1alpha mRNA level in mouse MIN6 cells co-incubated with heparanase-producing CHO cells at 15 uM incubated for 24 hrs by qRT-PCR analysis; type: cell-based; in short: as §1
Platelet factor 4 = biological target: T3, Platelet factor 4 (Homo sapiens, UniProt P02776); assay: Binding affinity to PF4 (unknown origin) by BLI assay
T3 sequence (P02776 whole entry): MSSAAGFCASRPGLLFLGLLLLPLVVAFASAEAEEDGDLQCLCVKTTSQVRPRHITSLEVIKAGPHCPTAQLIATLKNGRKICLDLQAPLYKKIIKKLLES
In short: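 PF4 (100 nM) mixed with ligand (0.08-250 μM trisaccharide; heparin 0.4-400 nM); free PF4 probed against biotin-heparin (5 μg/mL, 18 kDa) loaded on streptavidin biosensors. Mass-transport conditions; response fitted to a solution-affinity equation.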

Coagulation factor X, sequence (P00742 41-179 limits assumed): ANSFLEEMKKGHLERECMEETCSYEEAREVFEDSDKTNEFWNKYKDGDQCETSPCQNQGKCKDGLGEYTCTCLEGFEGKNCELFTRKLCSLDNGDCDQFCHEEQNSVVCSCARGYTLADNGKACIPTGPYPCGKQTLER
Coagulation factor X, sequence (P00742 235-488 limits assumed): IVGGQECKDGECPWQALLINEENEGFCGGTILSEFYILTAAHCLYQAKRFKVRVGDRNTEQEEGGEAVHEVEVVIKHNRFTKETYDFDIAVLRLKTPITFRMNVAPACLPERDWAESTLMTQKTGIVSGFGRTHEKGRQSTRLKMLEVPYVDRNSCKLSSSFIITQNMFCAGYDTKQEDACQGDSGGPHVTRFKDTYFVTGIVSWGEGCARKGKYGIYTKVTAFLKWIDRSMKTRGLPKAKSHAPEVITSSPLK

IC50 (Coagulation factor X)	IC50 (Heparanase)	IC50 (Prothrombin)	inhibition [2]	inhibition [4]	inhibition [7]	inhibition [8]	Kd (Platelet factor 4)	SMILES	inhibition (MIN6 [1])	inhibition (MIN6 [3])	inhibition (MIN6 [5])	inhibition (MIN6 [6])
11 nM								CO[C@H]1O[C@H](COS(=O)(=O)O)[C@@H](O[C@@H]2O[C@@H](C(=O)O)[C@@H](O[C@H]3O[C@H](COS(=O)(=O)O)[C@@H](O[C@@H]4O[C@H](C(=O)O)[C@@H](O[C@H]5O[C@H](COS(=O)(=O)O)[C@@H](O)[C@H](O)[C@H]5NS(=O)(=O)O)[C@H](O)[C@H]4O)[C@H](OS(=O)(=O)O)[C@H]3NS(=O)(=O)O)[C@H](O)[C@H]2OS(=O)(=O)O)[C@H](O)[C@H]1NS(=O)(=O)O [FONDAPARINUX]				
	42100 nM							O=C(O)[C@H]1O[C@@H](O[C@H]2[C@H](O)[C@@H](NS(=O)(=O)O)[C@H](OCCNS(=O)(=O)O)O[C@@H]2COS(=O)(=O)O)[C@H](O)[C@@H](O)[C@@H]1O[C@H]1O[C@H](COS(=O)(=O)O)[C@@H](O)[C@H](O)[C@H]1NS(=O)(=O)O				
> 2000 nM	393 nM	> 2000 nM	50%	Active	100%	Active	16000 nM	O=C(O)[C@H]1O[C@@H](O[C@H]2[C@H](O)[C@@H](NS(=O)(=O)O)[C@@H](OCCNS(=O)(=O)O)O[C@@H]2COS(=O)(=O)O)[C@H](O)[C@@H](O)[C@@H]1O[C@H]1O[C@H](COS(=O)(=O)O)[C@@H](O)[C@H](O)[C@H]1NS(=O)(=O)O	Active	Active	Active	Active
